The subject of series [1] is Mus musculus. The series is described as follows: Hepatotoxicity in Swiss mouse assessed as change in plasma AST level at 10 mg/kg, ip for 7 days. It is filed as toxicity, organism-based. The arrangement: dose 10 mg/kg, route intraperitoneal. Particulars: in vivo, 168 h. The gist of the method: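 Mice dosed daily ip at 10 mg/kg for 7 days; vehicle was saline or Tris/HCl pH 8.0. Plasma AST and ALT measured with a diagnostic kit.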

Series [2] has as its system Mus musculus. As to the kind of experiment: Antioxidant activity in Swiss mouse assessed as prevention of carrageenan-induced decrease in 2,2'-Azinobis(3-ethylbenzothiazoline 6-sulfonic acid) scavenging ability at 10 mg/kg, ip administered 30 mins prior to carrageenan-challenge measured after 3 hrs by spectrophotometric analysis. In kind it is functional, organism-based. The arrangement: dose 10 mg/kg. The gist of the method: (§1)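 Given at 10 mg/kg ip 30 min before intraplantar carrageenan; plantar skin taken at 3 h, two mice pooled per sample. Tissue homogenized in 1.15% KCl. FRAP: 37 °C for 30 min, absorbance at 595 nm. ABTS: diluted to A730 0.80 in PBS pH 7.4, read at 730 nm after 6 min. Both expressed as Trolox equivalents/mg tissue (Trolox standard 1.5–30 μmol/L final).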

Series [3] deals with Mus musculus. As to the kind of experiment: Antinociceptive activity in Swiss mouse assessed as inhibition of acetic acid-induced writhing response at 1 to 3 mg/kg, ip administered 30 mins prior to acetic acid-challenge measured for 20 mins. In kind it is functional, organism-based. The gist of the method:
(§2)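 Doses of 0.3–10 mg/kg given ip in saline 30 min before ip acetic acid (0.8% v/v in saline, 10 mL/kg). Cumulative abdominal writhing counted over 20 min and presented in 2-min intervals. Six mice per group; representative of two experiments.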
On the technique in general: An intraperitoneal irritant provokes the stretching counted in writhing tests.

For series [4], the system named is Mus musculus. The series is described as follows: Antinociceptive activity in Swiss mouse assessed as inhibition of capsaicin-induced mechanical hyperalgesia at 10 mg/kg, ip administered 30 mins prior to capsaicin-challenge measured after 1 to 5 hrs by electronic pressure-meter test. It is filed as functional, organism-based. Further details: dose 10 mg/kg. Summed up:
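Dosed at 10 mg/kg ip 30 min before intraplantar capsaicin (1.6 μg/paw). Mechanical hyperalgesia measured by electronic pressure-meter as Δ withdrawal threshold (g), average of three readings. Thermal hyperalgesia measured as hot-plate latency at 55 °C with a 30 s cutoff. Both read at 1, 3 and 5 h. Six mice per group.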

For series [5], the system named is Mus musculus. As to the kind of experiment: Antinociceptive activity in ip dosed Swiss mouse assessed as inhibition of acetic acid-induced writhing response administered 30 mins prior to acetic acid-challenge measured for 20 mins. It is filed as functional, organism-based. Summed up:
as §2

Series [6] deals with Mus musculus. As to the kind of experiment: Antioxidant activity in Swiss mouse assessed as prevention of carrageenan-induced decrease in GSH levels at 10 mg/kg, ip administered 30 mins prior to carrageenan-challenge measured after 3 hrs by UV-vis spectrophotometric analysis. It is filed as functional, organism-based. Further details: dose 10 mg/kg. Summed up:
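Given at 10 mg/kg ip 30 min before intraplantar carrageenan (300 μg/paw); plantar skin taken at 3 h, four paws pooled per sample. Tissue homogenized in 0.02 M EDTA with TCA and centrifuged. Supernatant reacted with DTNB in Tris 0.4 M pH 8.9; absorbance read at 412 nm after 5 min. Reported as nmol GSH/mg tissue. Three pools per experiment.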

Series [7] relates to Mus musculus. The series is described as follows: Antioxidant activity in Swiss mouse assessed as prevention of carrageenan-induced decrease in ferric-reducing ability potential at 10 mg/kg, ip administered 30 mins prior to carrageenan-challenge measured after 3 hrs by spectrophotometric analysis. In kind it is functional, organism-based. Further details: dose 10 mg/kg. Summed up:
as §1

For series [8], the system named is Mus musculus. The series is described as follows: Antiinflammatory activity in Swiss mouse assessed as increase in carrageenan-induced IL-10 production 10 mg/kg, ip administered 30 mins prior to carrageenan-challenge measured after 3 hrs by ELISA. In kind it is functional, organism-based. Further details: dose 10 mg/kg. Summed up: (§3)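 Compound given ip in saline 30 min before intraplantar carrageenan (300 μg/paw). Paw skin taken 3 h later and homogenized in 500 μL buffer with protease inhibitors. TNF-α, IL-1β, IL-6, IL-33 and IL-10 measured by ELISA, reported as pg/100 mg tissue. Saline-injected paws served as controls. Six mice per group; representative of two experiments.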
In general terms: An ELISA detects its analyte on a solid surface through an enzyme-linked reagent.

The subject of series [9] is Mus musculus. As to the kind of experiment: Antiinflammatory activity in Swiss mouse assessed as inhibition of carrageenan-induced TNFalpha production 10 mg/kg, ip administered 30 mins prior to carrageenan-challenge measured after 3 hrs by ELISA. In kind it is functional, organism-based. Further details: dose 10 mg/kg. To be noted: at 10 mg/kg. Summed up:
as §3

The subject of series [10] is Mus musculus. As to the kind of experiment: Antinociceptive activity in Swiss mouse assessed as inhibition of acetic acid-induced writhing response at 0.3 mg/kg, ip administered 30 mins prior to acetic acid-challenge measured for 20 mins. In kind it is functional, organism-based. The arrangement: dose 0.3 mg/kg. The gist of the method:
as §2

In series [11] the test system is Mus musculus. As to the kind of experiment: Antiinflammatory activity in Swiss mouse assessed as inhibition of carrageenan-induced IL-33 production 10 mg/kg, ip administered 30 mins prior to carrageenan-challenge measured after 3 hrs by ELISA. It is filed as functional, organism-based. Further details: dose 10 mg/kg. Particulars: at 10 mg/kg. The gist of the method: as §3

The subject of series [12] is Mus musculus. As to the kind of experiment: Antinociceptive activity in Swiss mouse assessed as inhibition of complete Freund's adjuvant-induced thermal hyperalgesia at 10 mg/kg, ip administered 24 hrs after complete Freund's adjuvant-challenge for seven days by hot plate test. It is filed as functional, organism-based. The arrangement: dose 10 mg/kg. The gist of the method:
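Treatment at 10 mg/kg ip given daily, starting 24 h after intraplantar CFA (10 μL/paw), for seven days. Electronic pressure-meter (Δ threshold, g) and hot plate (55 °C, 30 s cutoff) read every 24 h over days 1–8. Six mice per group.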
For orientation: Thermal pain tests record how soon the animal reacts.

For series [13], the system named is Mus musculus. The series is described as follows: Antinociceptive activity in Swiss mouse assessed as inhibition of carrageenan-induced thermal hyperalgesia at 1 mg/kg, ip administered 30 mins prior to carrageenan-challenge measured after 1 to 5 hrs by hot plate test. In kind it is functional, organism-based. Further details: dose 1 mg/kg. The gist of the method:
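Doses of 1–10 mg/kg given ip 30 min before intraplantar carrageenan (300 μg/paw). Hot plate held at 55 °C; latency to jump or lick paws recorded at 1, 3 and 5 h, with a 30 s cutoff. Two baseline latencies taken at least 10 min apart. Six mice per group.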

The subject of series [14] is Mus musculus. As to the kind of experiment: Neurotoxicity in Swiss mouse assessed as change in motor response at 10 mg/kg, ip after 5.5 hrs by rotarod test (reference value: 180 seconds). In kind it is toxicity, organism-based. Further details: dose 10 mg/kg, route intraperitoneal. To be noted: in vivo. The gist of the method:
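Rota-rod with a 2.5 cm bar at 22 rpm. Mice pre-selected 24 h earlier by staying on the bar for two consecutive 180 s periods. Given 10 mg/kg ip (vehicle 2% DMSO in saline) and tested at 1.5, 3.5 and 5.5 h, with a 180 s cutoff. n = 6.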

In series [15] the test system is Mus musculus. As to the kind of experiment: Antinociceptive activity in Swiss mouse assessed as inhibition of carrageenan-induced mechanical hyperalgesia at 1 to 3 mg/kg, ip administered 30 mins prior to carrageenan-challenge measured after 3 hrs by electronic pressure-meter test. It is filed as functional, organism-based. The gist of the method:
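Doses of 1–10 mg/kg given ip 30 min before intraplantar carrageenan (300 μg/paw). Electronic pressure-meter applied to mice on a wire grid floor; paw withdrawal with flinching was the end point, and each value is the average of three readings. Result reported as Δ withdrawal threshold (g) from baseline at 1, 3 and 5 h. Six mice per group; two-way ANOVA.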

In series [16] the test system is Mus musculus. As to the kind of experiment: Antinociceptive activity in Swiss mouse assessed as inhibition of formalin-induced paw flinching at 10 mg/kg, ip administered 30 mins prior to formalin-challenge measured after 30 mins. In kind it is functional, organism-based. The arrangement: dose 10 mg/kg. Summed up:
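Given ip 30 min before intraplantar formalin (25 μL of 1.5% in saline). Paw flinches and licking time recorded from 0 to 30 min in 5-min bins, covering the first (0–5 min) and second (10–30 min) phases. Six mice per group; representative of two experiments.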

Series [17] relates to Mus musculus. The series is described as follows: Antiinflammatory activity in Swiss mouse assessed as inhibition of carrageenan-induced IL-1beta production 10 mg/kg, ip administered 30 mins prior to carrageenan-challenge measured after 3 hrs by ELISA. In kind it is functional, organism-based. The arrangement: dose 10 mg/kg. To be noted: at 10 mg/kg. The gist of the method: as §3

The test system of series [18] is Mus musculus. The series is described as follows: Antinociceptive activity in Swiss mouse assessed as inhibition of complete Freund's adjuvant-induced paw flinching at 10 mg/kg, ip administered 30 mins prior to complete Freund's adjuvant-challenge measured after 30 mins. In kind it is functional, organism-based. The arrangement: dose 10 mg/kg. Summed up: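 Dosed ip 30 min before intraplantar CFA (10 μL/paw). Flinches and licking time of the injected paw counted over 0–30 min and expressed as totals for 30 min. Six mice per group; representative of two experiments.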

Structures are written as SMILES. Activity calls are given as the source filed them.

For the compound `O=c1cc(-c2ccc(O)cc2)oc2c([C@@H]3O[C@H](CO)[C@@H](O)[C@H](O)[C@H]3O)c(O)cc(O)c12` [VITEXIN], the Activity result in series [1] is on record as “Non-toxic”. Further, the result in series [2], in [6], in series [7] and in series [8] was Active. The inhibition entry in series [3], in [4], in series [9], in [10], in series [11] and in series [12] was “Active” each time. In addition, the inhibition result in series [15], in [16], in series [17] and in series [18] was “Active” each time. Moreover, the inhibition result in series [5] was “Dose-dependent effect”. In addition, in series [13], the inhibition result is “inactive”. For the same compound, the Time in series [14] worked out at 180 s.
